≈ marks a conversion by molar mass, not a printed value.
Tests used:
[1] = test system: Mycobacterium tuberculosis; assay: Antimicrobial activity against GFP expressing recombinant Mycobacterium tuberculosis H37RvMA under 7H9 medium assessed as growth inhibition after 14 days by broth microdilution method; type: functional; conditions: 336 h
[2] = test system: Mycobacterium tuberculosis; assay: Antimicrobial activity against clinical isolates of Mycobacterium tuberculosis SAWC 3385 Cas1/Delhi under 7H9 medium assessed as growth inhibition after 14 days by alamar blue assay; type: functional; conditions: 336 h
[3] = test system: Mycobacterium tuberculosis; assay: Antimicrobial activity against clinical isolates of Mycobacterium tuberculosis SAWC 3906 Atyp-beijing under 7H9 medium assessed as growth inhibition after 14 days by alamar blue assay; type: functional; conditions: 336 h
[4] = Metabolic stability in human liver microsomes assessed as residual compound at 0.1 uM after 30 mins by LC-MS/MS method in presence or absence of NADPH; type: ADME; conditions: read-out: Stability
Plasma [5] = assay: Drug metabolism in C57/BL6 mouse plasma assessed as formation of 7-Amino-2-benzyl-4-methyl-1,3-dioxo-2,3-dihydro-1H-pyrrolo-[3,4-c]pyridine-6-carboxylic Acid by LC-MS analysis in absence of NADPH; type: ADME, cell-free
[6] = test system: Mycobacterium tuberculosis; assay: Drug metabolism in supernatant of Mycobacterium tuberculosis assessed as formation of 7-Amino-2-benzyl-4-methyl-1,3-dioxo-2,3-dihydro-1H-pyrrolo-[3,4-c]pyridine-6-carboxylic Acid in absence of NADPH; type: ADME, organism-based
Liver [7] = assay: Drug metabolism in BALB/c mouse liver microsomes assessed as formation of 7-Amino-2-benzyl-4-methyl-1,3-dioxo-2,3-dihydro-1H-pyrrolo-[3,4-c]pyridine-6-carboxylic Acid at 10 uM after 1 hr by LC-MS analysis in absence of NADPH; type: ADME
Vero = assay: Cytotoxicity against African green monkey Vero cells assessed as cell viability by MTT assay; type: cell-based; conditions: Chlorocebus sabaeus
Outline: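 VERO kidney epithelial cells from African green monkey were exposed to compounds at concentrations up to 100 μM, and IC₅₀ was reported.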

[8] = test system: Mycobacterium tuberculosis; assay: Antimicrobial activity against GFP expressing recombinant Mycobacterium tuberculosis H37RvMA under GAST/Fe medium assessed as growth inhibition after 14 days by broth microdilution method; type: functional; conditions: 336 h
[9] = Kinetic solubility in FaSSIF at pH 6.5 after 2 hours at 25 degC by shake flask method; type: physicochemical; conditions: read-out: Kinetic_solubility
[10] = test system: Mycobacterium tuberculosis; assay: Antimicrobial activity against clinical isolates of Mycobacterium tuberculosis SAWC 2371 Haarlem under 7H9 medium assessed as growth inhibition after 14 days by alamar blue assay; type: functional; conditions: 336 h
[11] = Metabolic stability in rat liver microsomes assessed as residual compound at 0.1 uM after 30 mins by LC-MS/MS method in presence or absence of NADPH; type: ADME; conditions: read-out: Stability
[12] = test system: Mycobacterium tuberculosis; assay: Antimicrobial activity against Mycobacterium tuberculosis H37RvMA under GAST/Fe medium assessed as growth inhibition after 14 days by alamar blue assay; type: functional; conditions: 336 h
Outline: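 Broth microdilution in GAST/Fe medium against fully virulent Mtb H37RvMa or its derived strains (cytochrome bd oxidase deletion ΔcydKO; qcrB Ala317Thr point mutant). Plates were incubated 14 days, growth was read by Alamar Blue, and MIC90 was taken as the potency value.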

[13] = Metabolic stability in mouse liver microsomes assessed as residual compound at 0.1 uM after 30 mins by LC-MS/MS method in presence or absence of NADPH; type: ADME; conditions: read-out: Stability
Liver [14] = assay: Drug metabolism in BALB/c mouse liver microsomes assessed as formation of 7-Amino-2-benzyl-4-methyl-1,3-dioxo-2,3-dihydro-1H-pyrrolo-[3,4-c]pyridine-6-carboxamide at 10 uM after 1 hr by LC-MS analysis; type: ADME
Liver [15] = assay: Drug metabolism in BALB/c mouse liver microsomes assessed as formation of 7-Amino-2-benzyl-4-methyl-1,3-dioxo-2,3-dihydro-1H-pyrrolo-[3,4-c]pyridine-6-carboxylic Acid at 10 uM after 1 hr by LC-MS analysis; type: ADME
Plasma [16] = assay: Drug metabolism in C57/BL6 mouse plasma assessed as formation of 7-Amino-2-benzyl-4-methyl-1,3-dioxo-2,3-dihydro-1H-pyrrolo-[3,4-c]pyridine-6-carboxamide by LC-MS analysis; type: ADME, cell-free
Plasma [17] = assay: Drug metabolism in C57/BL6 mouse plasma assessed as formation of 7-Amino-2-benzyl-N-cyano-4-methyl-1,3-dioxo-2,3-dihydro-1Hpyrrolo[3,4-c]pyridine-6-carboxamide by LC-MS analysis; type: ADME, cell-free
Plasma [18] = assay: Drug metabolism in C57/BL6 mouse plasma assessed as formation of 7-Amino-2-benzyl-4-methyl-1,3-dioxo-2,3-dihydro-1H-pyrrolo-[3,4-c]pyridine-6-carboxylic Acid by LC-MS analysis; type: ADME, cell-free
Liver [19] = assay: Drug metabolism in BALB/c mouse liver microsomes assessed as formation of 7-Amino-2-benzyl-N-cyano-4-methyl-1,3-dioxo-2,3-dihydro-1Hpyrrolo[3,4-c]pyridine-6-carboxamide at 10 uM after 1 hr by LC-MS analysis; type: ADME
[20] = test system: Mycobacterium tuberculosis; assay: Drug level in supernatant of Mycobacterium tuberculosis treated with Ethyl 7-Amino-2-benzyl-4-methyl-1,3-dioxo-2,3-dihydro-1Hpyrrolo[3,4-c]pyridine-6-carboxylate in absence of NADPH; type: ADME, organism-based
Plasma [21] = assay: Drug level in C57/BL6 mouse plasma treated with ethyl 7-Amino-2-benzyl-4-methyl-1,3-dioxo-2,3-dihydro-1Hpyrrolo[3,4-c]pyridine-6-carboxylate by LC-MS analysis in absence of NADPH; type: ADME, cell-free
Liver [22] = assay: Drug level in BALB/c mouse liver microsomes treated with ethyl 7-Amino-2-benzyl-4-methyl-1,3-dioxo-2,3-dihydro-1Hpyrrolo[3,4-c]pyridine-6-carboxylate at 10 uM after 1 hr by LC-MS analysis in absence of NADPH; type: ADME
Plasma [23] = assay: Drug metabolism in C57/BL6 mouse plasma treated with 7-Amino-2-benzyl-4-methyl-6-(3-methyl-1,2,4-oxadiazol-5-yl)-1H-pyrrolo[3,4-c]pyridine-1,3(2H)-dione by LC-MS analysis; type: ADME, cell-free
Liver [24] = assay: Drug level in BALB/c mouse liver microsomes treated with 7-Amino-2-benzyl-4-methyl-6-(3-methyl-1,2,4-oxadiazol-5-yl)-1H-pyrrolo[3,4-c]pyridine-1,3(2H)-dione at 10 uM after 1 hr by LC-MS analysis; type: ADME
CHO = assay: Cytotoxicity against CHO cells assessed as cell viability by MTT assay; type: cell-based; conditions: Cricetulus griseus

SMILES: CCOC(=O)c1nc(C)c2c(c1N)C(=O)N(Cc1ccccc1)C2=O
- MIC90 [1]: > 20 µM
- MIC90 [2]: < 0.08 µM
- MIC90 [3]: < 0.08 µM
- remaining at 0.5 h, 0.1 µM [4]: 14%
- Drug metabolism (Plasma [5]): metabolite_detected
- Drug metabolism [6]: metabolite_detected
- Drug metabolism (Liver [7]): metabolite_detected
- IC50 (Vero): > 100 µM
- MIC90 [8]: 0.132 µM
- solubility kinetic at 2 h [9]: < 5 µM
- MIC90 [10]: < 0.08 µM
- remaining at 0.5 h, 0.1 µM [11]: 19%
- MIC90 [12]: < 0.156 µM
- remaining at 0.5 h, 0.1 µM [13]: 18%

SMILES: Cc1noc(-c2nc(C)c3c(c2N)C(=O)N(Cc2ccccc2)C3=O)n1
- remaining at 0.5 h, 0.1 µM [4]: 57%
- IC50 (Vero): > 100 µM
- solubility kinetic at 2 h [9]: < 5 µM
- remaining at 0.5 h, 0.1 µM [11]: 100%
- Drug metabolism (Liver [14]): metabolite_detected
- Drug metabolism (Liver [15]): metabolite_detected
- Drug metabolism (Plasma [16]): metabolite_detected
- Drug metabolism (Plasma [17]): metabolite_detected
- MIC90 [12]: 0.625 µM (≈ 0.218 µg/mL)
- Drug metabolism (Plasma [18]): metabolite_detected
- Drug metabolism (Liver [19]): metabolite_detected
- remaining at 0.5 h, 0.1 µM [13]: 98%

SMILES: Cc1nc(C(=O)O)c(N)c2c1C(=O)N(Cc1ccccc1)C2=O
- remaining at 0.5 h, 0.1 µM [4]: 64%
- solubility kinetic at 2 h [9]: 177 µM (≈ 55.1 µg/mL)
- Drug metabolism [20]: metabolite_detected
- remaining at 0.5 h, 0.1 µM [11]: 71%
- Drug metabolism (Plasma [21]): metabolite_detected
- Drug metabolism (Liver [22]): metabolite_detected
- MIC90 [12]: 3.13 µM (≈ 0.974 µg/mL)
- Drug metabolism (Plasma [23]): metabolite_detected
- Drug metabolism (Liver [24]): metabolite_detected
- remaining at 0.5 h, 0.1 µM [13]: 79%
- IC50 (CHO): > 100 µM

Reference: ChEMBL document CHEMBL3734652, “Pyrrolo[3,4-c]pyridine-1,3(2H)-diones: A Novel Antimycobacterial Class Targeting Mycobacterial Respiration” (J Med Chem, 2015)
